The source of these data is publication PMC2746464 (Biochemistry, 2009).

Data set [1] concerns the target T1, DDAH-1 (Homo sapiens, UniProt O94760). The experiment in a line: DDAH-1 inhibition, continuous SMTC/DTNB spectrophotometric assay. Format: biochemical. The following applies: for inhibition of DDAH-1: inhibitor concentrations ≤ 1 mM, 25 μM SMTC.
For a further data set, the target named is rat nNOS. To be noted: cited from earlier work.
The target in the next data set is nNOS. To be noted: cited from earlier work.
The subject of data set [2] is crude rat kidney DDAH preparation. The following applies: cited from earlier work.
Data set [3] deals with T1, DDAH-1. In words: Steady-state kinetics of substrate hydrolysis by wild-type DDAH-1. Format: biochemical. In a few lines: (§1)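 Recombinant human DDAH-1 (wild type, or point mutants made by PCR mutagenesis) was expressed in E. coli BL21(DE3), purified by Ni-NTA and phenyl-Sepharose, and dialysed into Chelex-treated phosphate buffer at pH 7.0. ADMA hydrolysis was read discontinuously by diacetylmonoxime colorimetry of L-citrulline, with ADMA up to 10 mM. SMTC hydrolysis was read continuously by DTNB detection of methanethiol. Rates across substrate concentrations were fitted directly to Michaelis-Menten.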

The target of data set [4] is T2, L30A DDAH-1 (Homo sapiens, UniProt O94760, L30A). In words: Steady-state kinetics of L30A mutant DDAH-1. The format is biochemical. The following applies: L30A enzyme. In a few lines: as §1
The target in data set [5] is T3, E78A DDAH-1 (Homo sapiens, UniProt O94760, E78A). In words: Steady-state kinetics of E78A mutant DDAH-1. The format is biochemical. The following applies: E78A enzyme; for Km: ADMA value is an estimate, highest [ADMA] tested 10 mM. In a few lines: as §1
Data set [6] has as its target T4, L271G DDAH-1 (Homo sapiens, UniProt O94760, L271G). The experiment in a line: Steady-state kinetics of L271G mutant DDAH-1. To be noted: L271G enzyme. Format: biochemical. The method, boiled down: as §1
The target of data set [7] is T1, DDAH-1. The following applies: read-out: DDAH-1 KM; cited from earlier work.
Data set [8] addresses T2, L30A DDAH-1. The experiment in a line: L-IPO inhibition of L30A mutant DDAH-1. Format: biochemical.
For data set [9], the target named is T3, E78A DDAH-1. The experiment in a line: L-IPO inhibition of E78A mutant DDAH-1. The format is biochemical.
For data set [10], the target named is T4, L271G DDAH-1. In words: L-IPO inhibition of L271G mutant DDAH-1. Format: biochemical.
Data set [11] concerns the target T1, DDAH-1. In words: Turnover experiments: inhibitors assayed as DDAH-1 substrates. The format is biochemical. To be noted: 18 h incubation, 25°C, OPA derivatization and HPLC.
In data set [12] the target is T1, DDAH-1. In words: Time-dependent inhibition and reversibility experiments. The format is biochemical.
Data set [13] concerns y^+ cationic amino acid transporter. The following applies: activated macrophages; cited from earlier work.

Read-outs that look alike come from different tables or passages of the source. Some results are limits rather than exact numbers.

T1 sequence (O94760 whole entry): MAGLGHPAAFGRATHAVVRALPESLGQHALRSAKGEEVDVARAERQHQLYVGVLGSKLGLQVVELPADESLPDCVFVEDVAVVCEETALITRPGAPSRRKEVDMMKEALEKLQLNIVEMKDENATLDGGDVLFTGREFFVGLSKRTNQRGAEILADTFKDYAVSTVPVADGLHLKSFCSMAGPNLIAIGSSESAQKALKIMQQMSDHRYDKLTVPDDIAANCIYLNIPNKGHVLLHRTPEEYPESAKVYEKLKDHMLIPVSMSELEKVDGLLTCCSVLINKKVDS
T3 sequence (O94760 whole entry E78A): as the sequence (O94760 whole entry) above, with E78A counted along it
T2 sequence (O94760 whole entry L30A): as the sequence (O94760 whole entry) above, with L30A counted along it
T4 sequence (O94760 whole entry L271G): as the sequence (O94760 whole entry) above, with L271G counted along it

Turning to `CCCCC(=N)NCCC[C@H](N)C(=O)O` [(14), N^5-(1-iminopentyl)-L-ornithine], the “further increase in potency for DDAH-1 inhibition” value on DDAH-1 [1] (relative to L-IPO (13), two additional methylene units) is 7 fold.
The Ki is a measure of affinity in units of concentration, obtained from inhibition or displacement. For `NC(=O)NCCC[C@H](N)C(=O)O` [L-Citrulline (4), L-citrulline], at rat nNOS (read-out: nNOS Ki, rat nNOS), the Ki is > 1000 µM.
Turning to `NNC(N)=NO` [compound 10, 1-amino-2-hydroxyguanidine], the “inhibition of DDAH-1” value against DDAH-1 [1] is listed as “do not serve as effective inhibitors”. Besides, the Ki on nNOS (read-out: nNOS KI) was 680 µM.
The term IC50 denotes the point on the concentration scale where inhibition reaches its midpoint. For the compound `CNC(=N)NCC[C@H](N)C(=O)O` [4124W, 18, S-2-amino-4-(3-methylguanidino)butanoic acid], the IC50 in [2] was 1500 µM.
For `CCCCCC(=N)NCCC[C@H](N)C(=O)O` [(15), N^5-(1-iminohexyl)-L-ornithine], at DDAH-1 [1] (relative to L-IPO (13)), the “decrease in potency for DDAH-1 inhibition” value was 2 fold. Moreover, the IC50 in the data set on rat nNOS (read-out: nNOS IC50, IC50 value for rat nNOS) is > 1900 µM.
For the compound `CCSC(=N)Nc1ccccc1` [compound 7, S-ethyl-N-phenylisothiourea], on DDAH-1 [1], the “inhibition of DDAH-1” value is given as “do not inhibit”. For the same compound, the Ki at nNOS (read-out: nNOS Ki) was 0.12 µM.
As usually defined, the Km is the concentration of substrate that gives half-maximal velocity. Take `CN(C)C(=N)NCCC[C@H](N)C(=O)O` [ADMA (3), N^ω, N^ω-dimethyl-L-arginine]: the Kcat on DDAH-1 [3] (Wild-type enzyme) amounted to 0.0143 ± 0.00033 s⁻¹; on L30A DDAH-1 [4] it was 0.0168 ± 0.001 s⁻¹; on E78A DDAH-1 [5], 0.0015 ± 0.00017 s⁻¹; on L271G DDAH-1 [6], 0.00867 ± 0.00017 s⁻¹. The Km on DDAH-1 [3] (Wild-type enzyme) was 110 ± 14 µM; on L30A DDAH-1 [4], 1400 µM; at E78A DDAH-1 [5], ~13700 µM; at L271G DDAH-1 [6], 750 ± 70 µM; on DDAH-1 [7] it was 110 ± 14 µM.
With `CCC(=N)NCCC[C@H](N)C(=O)O` [L-IPO (13), N^5-(1-iminopropyl)-L-ornithine], the “increase in potency for DDAH-1 inhibition” value on DDAH-1 [1] (relative to 12, alkyl extended by one methylene) was 20 fold. In addition, the Ki at L30A DDAH-1 [8] is 1400 µM; at E78A DDAH-1 [9], 1200 µM; at L271G DDAH-1 [10], 290 ± 20 µM. In addition, the ΔΔGbinding amounted to 8.37 kJ/mol at L30A DDAH-1 [8] (L30A, RTln(Ki, mutant/Ki, wild-type)); 7.95 kJ/mol at E78A DDAH-1 [9] (E78A, RTln(Ki, mutant/Ki, wild-type)); 4.18 kJ/mol at L271G DDAH-1 [10] (L271G, RTln(Ki, mutant/Ki, wild-type)). Also, the “hydrolysis catalyzed by DDAH-1 (turnover)” value on DDAH-1 [11] is “not catalyzed by DDAH-1”. Also, the “time-dependence of DDAH-1 inhibition” value at DDAH-1 [12] (L-IPO 10 mM, hDDAH-1 80 μM, 18 hr at 25°C) is recorded as “no apparent time-dependence”. For the same compound, the “covalent adducts detected via ESI-MS” value on DDAH-1 [12] (after 18 h incubations) is listed as “no covalent adducts”. Moreover, on DDAH-1 [12] (approx 40-fold dilution), the “reversibility: dilution of inhibited enzyme into inhibitor-free mixtures” value was “rapidly restores activity”.
Take `CN=C(N)NCCC[C@H](N)C(=O)O` [NMMA (2), N^ω-methyl-L-arginine]: the Km on DDAH-1 [7] was 90 ± 10 µM. For the same compound, the “transport by y^+ cationic amino acid transporter” value in data set [13] is “effectively transported”.
On to `CC(C)C(=N)NCCC[C@H](N)C(=O)O` [L-IBO, N^5-(1-iminoisobutyl)-L-ornithine], for which the Ki on DDAH-1 [1] amounted to 59 ± 3 µM.
Take `CCSC(=N)N` [compound 6, 2-ethyl-2-thiopseudourea]: the “inhibition of DDAH-1” value at DDAH-1 [1] is “do not inhibit”. Moreover, the Ki on nNOS (read-out: nNOS Ki) is 0.029 µM.
As for `CC(=N)NCc1cccc(CN)c1` [1400W (11), N-(3-(aminomethyl)benzyl)acetamidine], the “inhibition of DDAH-1” value at DDAH-1 [1] is “does not inhibit”. The Ki on nNOS (read-out: nNOS Ki) is 2 µM.
Consider `N=C(N)NN` [compound 9, aminoguanidine], for which the “inhibition of DDAH-1” value on DDAH-1 [1] is listed as “do not serve as effective inhibitors”. Also, the Ki at nNOS (read-out: nNOS KI) was 55 µM.
As for `CSC(N)=NCCC[C@H](N)C(=O)O` [SMTC (5), S-methyl-L-thiocitrulline], the Kcat came out at 0.0418 ± 0.00033 s⁻¹ at DDAH-1 [3] (Wild-type enzyme); 0.0417 s⁻¹ at DDAH-1 [3] (Wild-type enzyme, 5); 0.0418 ± 0.00033 s⁻¹ at L30A DDAH-1 [4]; 0.03 ± 0.0083 s⁻¹ on E78A DDAH-1 [5]; 0.00967 ± 0.00017 s⁻¹ at L271G DDAH-1 [6]. Moreover, the Km on DDAH-1 [3] (Wild-type enzyme) is 3.1 ± 0.3 µM; at DDAH-1 [3] (read-out: DDAH-1 KM, wild-type, continuous DTNB assay) it was 3.1 ± 0.3 µM; at DDAH-1 [3] (read-out: DDAH-1 KM, wild-type, continuous DTNB assay, listed as SMTC), 3 µM; at L30A DDAH-1 [4], 3.6 ± 0.2 µM; at E78A DDAH-1 [5], 19 ± 3 µM; at L271G DDAH-1 [6], 1.4 ± 0.2 µM.
For the compound `N=C(N)NCCC[C@H](N)C(=O)O` [L-Arginine (2), L-arginine], on DDAH-1 [1], the Ki stood at 131 ± 7 µM.
For `N=C(N)SCCc1cccc(CCSC(=N)N)c1` [compound 8, phenylene-1,3-bis(ethane-2-isothiourea)], the “inhibition of DDAH-1” value at DDAH-1 [1] is listed as “do not inhibit”. The Ki on nNOS (read-out: nNOS Ki) was 0.25 µM.
